M18AAP inhibitor: PfM18AAP inhibitors, malaria aminopeptidase, primary screen, biochemical, QFRET, recombinant enzyme; H-Glu-NHMec fluorogenic cleavage; inhibition, % at 7.35 µM; 1.2% of 290,000 active; AID 1822, 2009;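 active = inhibition above the campaign mean inhibition over all tested compounds plus 3 SD, cut at about 28% in these data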;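 also: 0% = plate median of test compound wells and 100% = 2 mM ZnCl2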
TNF necrop inh: inhibitors of TNF-alpha triggered necroptosis, primary screen, cell-based, Jurkat FADD-/-, single concentration | 0.068% of 220,000 active | AID 463075, 2010 | Jurkat FADD-/- TNF necroptosis rescue, ATP luminescence, 24 h; 0 = TNF only, 100 = no-TNF cells | activation (protection from cell death), % at 10 µM;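 active = activation, meaning protection from cell death, of at least 50% relative to plate controls; inactive = activation below 50%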;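 also: necroptosis triggered by 40 ng/mL TNF-alpha added together with compound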
L929 necroptosis: inhibitors of zVAD-triggered necroptosis, primary screen, L929 cells | L929 zVAD necroptosis rescue, ATP luminescence, 24 h; with zVAD 60 µM | viability rescue, % at 10 µM | 0.38% of 220,000 active | AID 1377, 2008;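 active = activation, scaled between plate controls, above about 75%, limit read from the data; inactive = activation under that limit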;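 also: 0% = zVAD with DMSO and 100% = DMSO alone without zVAD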
Wee1 degr inh: Wee1 degradation inhibitors, primary screen, cell-based, HeLa, Wee1K328M-luciferase, luminescence | Wee1-like protein kinase (Homo sapiens), P30291 | HeLa Luc-Wee1K328M stability; 100% = proteasome inhibitor MG132 effect | reporter increase, % at 5 µM | 1.2% of 220,000 active;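 active = activation above the mean of all tested compounds plus 3 SD, set per screening run, cut at about 8.8% in these data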;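 also: cells exposed to compound for 20 h before luminescence read; 0% = DMSO alone and 100% = MG132 at 30 µM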
RBBP9 inh: human RBBP9 inhibitors, primary screen, biochemical, fluorescence polarization, FP-Rh probe, HTS; Serine hydrolase RBBP9 (Homo sapiens), O75884; recombinant RBBP9; inhibition, % at 7.94 µM; 0.2% of 220,000 active;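 active = inhibition above the campaign mean of all tested compounds plus 3 SD, cut at about 14% in these data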;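 also: plate controls were DMSO wells with RBBP9 for no effect and wells lacking RBBP9 protein for full effect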
Target sequence (O75884 whole entry, looked up): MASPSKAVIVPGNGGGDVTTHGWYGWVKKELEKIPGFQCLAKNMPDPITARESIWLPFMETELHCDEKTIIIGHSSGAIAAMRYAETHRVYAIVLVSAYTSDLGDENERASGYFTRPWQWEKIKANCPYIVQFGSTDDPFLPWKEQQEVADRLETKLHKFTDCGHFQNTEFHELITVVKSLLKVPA
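System: RBBP9 protein | Quantity: 2.5 µM RBBP9 dispensing solution, before mixing | Reagent: FP-Rh probe, 375 nM dispensing solution | Timing: Enzyme-compound preincubation 30 min, then probe labeling 45 min, 25 °C | Measured by: Fluorescence polarization | Read-out: % inhibition | Replication: One well per compound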
p97 inhibitor: inhibitors of human p97 ATPase, primary screen, biochemical; Transitional endoplasmic reticulum ATPase (Homo sapiens), P55072; recombinant p97 ATPase, Kinase-Glo ATP luminescence, 3 h; inhibition, % at 8 µM; 0.42% of 220,000 active; in the data active = inhibition above about 15%;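 also: 0% = DMSO vehicle and 100% = wells lacking enzyme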
Wee1 degr conf: Wee1 degradation inhibitors, confirmation, cell-based, HeLa, Wee1K328M-luciferase, luminescence, triplicate | shares compounds with Wee1 degr inh | 4% of 1,100 active | activation, % at 5 µM | HeLa Luc-Wee1K328M degradation; vehicle 0%, proteasome-blocked wells 100%; in the data active = activation above about 8.9%
The depositor's hits bear a star. Hits are enriched below; roughly 2.7% of the tested compounds scored in any of these assays.

Screening COc1ccc(C2/C(=C(/O)c3ccccc3)C(=O)C(=O)N2C)cc1OC (centres undefined) returned M18AAP inhibitor -3.
COc1cc(/C=N/Nc2nc(=O)[nH]nc2C)ccc1O was read as M18AAP inhibitor -1, TNF necrop inh 0, L929 necroptosis 2, Wee1 degr inh 17*, RBBP9 inh -10, p97 inhibitor 0 and Wee1 degr conf -3.
Screening Cc1ccc(Nc2nc(C3CC3)cs2)cc1 returned M18AAP inhibitor 11, TNF necrop inh 7, L929 necroptosis 3, Wee1 degr inh 4, RBBP9 inh -8 and p97 inhibitor 4.
`Cc1cc(NC(=O)c2ccccc2O)nc(C)n1` gave M18AAP inhibitor 2, TNF necrop inh 1, L929 necroptosis 2, Wee1 degr inh 1, RBBP9 inh -3 and p97 inhibitor 3.
For CN(C)c1ccc(-c2nnc(-c3cccs3)o2)cc1 the results were M18AAP inhibitor -4, TNF necrop inh 0, L929 necroptosis 2, Wee1 degr inh 15*, RBBP9 inh -6, p97 inhibitor 0 and Wee1 degr conf -1.
For CCOc1ccc(S(=O)(=O)N(C)c2ccc(OCC(=O)N3c4ccc(C)cc4C4CN(C)CCC43)cc2)cc1 (centres undefined) the results were M18AAP inhibitor 1, TNF necrop inh 5, L929 necroptosis 0, Wee1 degr inh 13*, RBBP9 inh -14, p97 inhibitor -3 and Wee1 degr conf 0.
For Oc1c(CN2CCOCC2)ccc2ccccc12 the results were M18AAP inhibitor 9, TNF necrop inh -1, L929 necroptosis 1, Wee1 degr inh 11*, RBBP9 inh -2, p97 inhibitor 7 and Wee1 degr conf 0.
For COc1ccc(OC)c(C2CC(=O)N3CN(c4ccccc4)CSC3=C2C#N)c1 (centres undefined) the results were M18AAP inhibitor 25, TNF necrop inh -1, L929 necroptosis 1, Wee1 degr inh -3, RBBP9 inh -7 and p97 inhibitor -4.
O=C(COc1ccc(CO)cc1Cl)Nc1ccc(F)cc1 was read as M18AAP inhibitor 2, TNF necrop inh 3, L929 necroptosis 1, Wee1 degr inh 16*, RBBP9 inh 8, p97 inhibitor 2 and Wee1 degr conf -5.
For O=C(N/N=C/c1ccco1)c1cc(=O)[nH]c2ccccc12 the results were M18AAP inhibitor 5, TNF necrop inh 0, L929 necroptosis 3, Wee1 degr inh 28*, RBBP9 inh -4, p97 inhibitor 5 and Wee1 degr conf 0.
Screening COc1cc(C)c(N)cc1C(C)C returned M18AAP inhibitor 2, TNF necrop inh 0, L929 necroptosis 0, Wee1 degr inh 19*, RBBP9 inh 0, p97 inhibitor 5 and Wee1 degr conf -1.
Screening C#CCNC(=O)C1CCN(c2cc(C)nc(-c3ccccc3)n2)CC1 returned M18AAP inhibitor 2, TNF necrop inh 1, L929 necroptosis 4, Wee1 degr inh 12*, RBBP9 inh -3, p97 inhibitor 7 and Wee1 degr conf -1.
CCn1c(N)[n+](CC(=O)Nc2ccc(SC(F)F)cc2)c2ccccc21 was read as M18AAP inhibitor 0, TNF necrop inh -6, L929 necroptosis 2, Wee1 degr inh -2, RBBP9 inh -2 and p97 inhibitor 6.
Cc1ccc(NC(=O)c2noc3c2CCCCC3)cc1C was read as M18AAP inhibitor 5, TNF necrop inh 1, L929 necroptosis 71, Wee1 degr inh 13*, RBBP9 inh 0, p97 inhibitor 0 and Wee1 degr conf 1.
For O=C(Nc1ccc(OC(F)(F)F)cc1)Nc1cccc([N+](=O)[O-])c1 the results were M18AAP inhibitor 0, TNF necrop inh -11, L929 necroptosis 29, Wee1 degr inh 17*, RBBP9 inh -4, p97 inhibitor 6 and Wee1 degr conf 2.
For CC1(C)NC(=O)N(CCCCOc2ccccc2[N+](=O)[O-])C1=O the results were M18AAP inhibitor 3, TNF necrop inh -1, L929 necroptosis 2, Wee1 degr inh 11*, RBBP9 inh -1, p97 inhibitor 0 and Wee1 degr conf 2.
CN(C)S(=O)(=O)N1CCN(CC(=O)Nc2ccc(F)cc2)CC1 was read as M18AAP inhibitor -1.
`CCC(C)N(C(=O)COC(=O)CNC(=O)c1ccccc1F)C1CCS(=O)(=O)C1` (centres undefined) gave M18AAP inhibitor 1, TNF necrop inh 0, L929 necroptosis 2, Wee1 degr inh 15*, RBBP9 inh -4, p97 inhibitor 1 and Wee1 degr conf -1.
COC(=O)N1C(=O)[C@](Cc2ccccc2)(c2ccccc2)N1C(=O)OC was read as M18AAP inhibitor -2.
Screening COc1ccccc1OCC(=O)Nc1ccc(N2CCCCC2)cc1 returned M18AAP inhibitor 4, TNF necrop inh 2, L929 necroptosis 10, Wee1 degr inh 11*, RBBP9 inh -2, p97 inhibitor -2 and Wee1 degr conf 0.
Screening COc1cc2cc(NC(C)=O)cc(NCc3ccccc3)c2cc1OC returned M18AAP inhibitor 16.
Screening Cn1cc(Br)c(C(=O)NC2C3CC4CC(C3)CC2C4)n1 (centres undefined) returned M18AAP inhibitor 3, TNF necrop inh -1, L929 necroptosis 0, Wee1 degr inh 12*, RBBP9 inh -6, p97 inhibitor 1 and Wee1 degr conf 0.
C=CCN(CC=C)C(=O)c1c(OC)cccc1OC was read as M18AAP inhibitor -1, TNF necrop inh 2, Wee1 degr inh -3, RBBP9 inh -2 and p97 inhibitor 0.
For O=C(O)CSc1c(-c2cccs2)[nH]c2ccccc12 the results were M18AAP inhibitor 7, TNF necrop inh 1, L929 necroptosis -1, Wee1 degr inh -1, RBBP9 inh -12 and p97 inhibitor 0.

Screening data: PubChem, several laboratories
